Experimental data: ChEMBL document CHEMBL1255219, “Discovery of a β-d-2'-deoxy-2'-α-fluoro-2'-β-C-methyluridine nucleotide prodrug (PSI-7977) for the treatment of hepatitis C virus” (J Med Chem, 2010)

Key:
[1] = system: Hepatitis C virus NS5B S96T/N142T mutant; assay: Antiviral activity against HCV expressing NS5B polymerase S96T/N142T mutation infected in human ET-lunet cells
[2] = system: Hepatitis C virus; assay: Antiviral activity against HCV infected in human ET-lunet cells; assay type: functional, Hepacivirus hominis
Outline: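 ET-lunet replicon cells seeded at 3000 cells/well. Compounds serially diluted in culture medium without G418 and added to cells, which were incubated 4 days at 37 °C in 5% CO2. HCV RNA replication measured by quantitative real-time RT-PCR as ΔCt against the mean no-drug control threshold cycle. EC90, the concentration giving 90% inhibition, was calculated.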

[3] = system: CCRF-CEM; assay: Cytotoxicity against human CEM cells assessed as inhibition of ribosomal DNA up to 100 uM; assay type: cell-based
Outline: (§1)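 CEM or HepG2 cells at 1 × 10^4 per well, compound serially diluted from 100 μM, 14 days at 37 °C, 5% CO2. Medium with compound renewed on days 7 and 11. Total DNA extracted; mitochondrial COXII DNA and rDNA measured by multiplex quantitative PCR. ΔCt converted to log reduction, inhibition relative to untreated cells, and the 90% inhibitory concentration reported.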

[4] = system: Hepatitis C virus; assay: Antiviral activity against HCV infected in human clone A cells; assay type: functional, Hepacivirus hominis; conditions: Hepatitis C virus
Outline: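 Clone A replicon cells seeded at 1500 cells/well. Compounds serially diluted in G418-free culture medium and added, then incubated 4 days at 37 °C in 5% CO2. HCV RNA quantified by real-time RT-PCR as ΔCt relative to the mean no-drug control.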

[5] = system: CCRF-CEM; assay: Cytotoxicity against human CEM cells assessed as inhibition of mitochondrial DNA up to 100 uM; assay type: cell-based
Outline: as §1

[6] = system: Hepatitis C virus; assay: Antiviral activity against HCV expressing NS5B polymerase S282T mutation infected in clone A cells; assay type: functional, Hepacivirus hominis
Outline: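 Replicon cells seeded at 1500 (clone A) or 3000 (ET-lunet) per well. Serially diluted compound added in medium without G418, 4 days at 37 °C, 5% CO2. HCV RNA measured by real-time RT-PCR as ΔCt versus no-drug control. EC90 calculated; fold change of S282T mutant versus wild-type replicon EC90. At least three independent experiments.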

## CC(C)OC(=O)[C@H](C)N[P@@](=O)(OC[C@H]1O[C@@H](n2ccc(=O)[nH]c2=O)[C@](C)(F)[C@@H]1O)Oc1ccccc1
[1]
  EC90: 1.3 µM
[2]
  EC90: 3.3 µM
[3]
  Activity: Non-toxic
[4]
  EC90: 7.5 µM
[5]
  Activity: Non-toxic
[6]
  EC90: > 100 µM
